≈ marks a conversion by molar mass, not a printed value.
Experiments:
[1] = tested on: HeLa; assay: concentration required to inhibit RSV-induced cytopathicity by 50% in HeLa cells; format: functional, cell-based; settings: Homo sapiens
Method in brief: (§1)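 Assay measured inhibition of virus-induced cytopathicity in confluent E6SM, HeLa or Vero monolayers. Cells were inoculated with 100 CCID50 of virus for 1 h adsorption, then unbound virus was removed. Cultures were incubated with serial compound concentrations (400, 200, 100 … µg/mL). Cytopathicity was scored once virus control cultures reached complete CPE, and the 50% effective concentration was derived.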

[2] = tested on: Vero; assay: Minimum inhibitory concentration (MIC) required to elicit a microscopically visible alteration of cell morphology in Vero cells; format: functional; settings: Chlorocebus sabaeus
[3] = biological target: T1, Adenosylhomocysteinase (Homo sapiens, UniProt P23526); assay: Inhibition of S-adenosyl-homocysteine hydrolase at 0.1 uM concentration was determined from enzyme activity remaining; values are per cent of control
Target sequence in this assay (P23526 2-432 limits assumed): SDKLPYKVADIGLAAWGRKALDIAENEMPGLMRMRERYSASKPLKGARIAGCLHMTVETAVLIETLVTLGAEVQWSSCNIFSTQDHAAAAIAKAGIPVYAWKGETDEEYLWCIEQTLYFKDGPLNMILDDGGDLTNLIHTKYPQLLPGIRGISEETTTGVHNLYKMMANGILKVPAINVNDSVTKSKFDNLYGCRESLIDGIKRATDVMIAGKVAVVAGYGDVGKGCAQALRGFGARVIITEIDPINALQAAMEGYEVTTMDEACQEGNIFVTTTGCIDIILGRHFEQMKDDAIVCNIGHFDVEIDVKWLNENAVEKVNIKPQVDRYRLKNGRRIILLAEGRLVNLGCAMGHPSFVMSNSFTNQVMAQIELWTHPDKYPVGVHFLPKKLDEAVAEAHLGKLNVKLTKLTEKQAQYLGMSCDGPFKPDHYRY

[4] = tested on: HeLa; assay: concentration required to inhibit Coxsackie virus B4-induced cytopathicity by 50% in HeLa cells; format: functional, cell-based; settings: Homo sapiens; method in brief: as §1
[5] = tested on: Vero; assay: concentration required to inhibit parainfluenza-3 virus-induced cytopathicity by 50% in Vero cells; format: functional, cell-based; settings: Chlorocebus sabaeus; method in brief: as §1
[6] = biological target: T1, Adenosylhomocysteinase; assay: Inhibition of S-adenosyl-homocysteine hydrolase at 1 uM concentration was determined from enzyme activity remaining; values are per cent of control
Target sequence in this assay (P23526 2-432 limits assumed): as above

[7] = tested on: Vero; assay: concentration required to inhibit Sindbis virus -induced cytopathicity by 50% in Vero cells; format: functional, cell-based; settings: Chlorocebus sabaeus; method in brief: as §1
[8] = biological target: T1, Adenosylhomocysteinase; assay: (§2) Enzyme-mediated release of Adenine(Ade) from the compound; format: functional
Method in brief: (§3)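 AdoHcy hydrolase (10 µM) was incubated with 100 µM compound in buffer A at 37 °C for 20 min. At each time point the reaction was stopped with 5 M HClO4 and adenine measured by HPLC. The peak identity was confirmed by co-injection with authentic adenine and by CI/NH3 mass spectrometry.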
Target sequence in this assay (P23526 2-432 limits assumed): as above

[9] = tested on: Vero; assay: concentration required to inhibit Coxsackie virus B4-induced cytopathicity by 50% in Vero cells; format: functional, cell-based; settings: Chlorocebus sabaeus; method in brief: as §1
[10] = tested on: E6SM; assay: concentration required to inhibit HSV-2(G)-induced cytopathicity by 50% in E6SM cells; format: functional, cell-based; settings: Homo sapiens; method in brief: as §1
[11] = tested on: E6SM; assay: Minimum inhibitory concentration (MIC) required to elicit a microscopically visible alteration of cell morphology in E6SM cells; format: functional; settings: Homo sapiens
[12] = biological target: T1, Adenosylhomocysteinase; assay: NADH content of the enzyme (percentage of total coenzyme) from the compound; format: functional
Method in brief: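 AdoHcy hydrolase (10 µM) in buffer A was incubated with 100 µM compound at 37 °C for 20 min. Conversion of enzyme-bound NAD⁺ to NADH was followed by UV absorbance at 340 nm and quantified against a standard curve. Values are given as % of total coenzyme.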
Target sequence in this assay (P23526 2-432 limits assumed): as above

[13] = biological target: T1, Adenosylhomocysteinase; assay: Enzyme-mediated release of halide ions from the compound; format: functional
Method in brief: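 Enzyme (10 µM) was incubated with 100 µM compound in buffer A at 37 °C for 20 min and the filtrate collected through a 3000 Mr cutoff device. Cl⁻ and Br⁻ were measured by anion-exchange HPLC with conductivity detection (1.5 mM p-hydroxybenzoic acid/2% methanol, pH 8.5). I⁻ was measured by C18 ion-pair HPLC at 260 nm. All ions were quantified against standard curves.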
Target sequence in this assay (P23526 2-432 limits assumed): as above

[14] = biological target: T1, Adenosylhomocysteinase; assay: (§4) Kinetic constant calculated from the pseudo-first-order rate constant(k app) for S-adenosyl-homocysteine hydrolase inactivation
Method in brief: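 For time-dependent inactivation, enzyme (25 nM) was incubated with various inhibitor concentrations in buffer A at 37 °C for 0–5 min, then residual synthetic-direction activity was assayed by HPLC. k_app was taken from the log(remaining activity) versus time plot. k2 and Ki were derived from k_app and [I] by the Kitz–Wilson method.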
Target sequence in this assay (P23526 2-432 limits assumed): as above

[15] = tested on: E6SM; assay: concentration required to inhibit vaccinia virus-induced cytopathicity by 50% in E6SM cells; format: functional, cell-based; settings: Homo sapiens; method in brief: as §1
[16] = tested on: E6SM; assay: concentration required to inhibit HSV-1(KOS)-induced cytopathicity by 50% in E6SM cells; format: functional, cell-based; settings: Homo sapiens; method in brief: as §1
[17] = tested on: Vero; assay: concentration required to inhibit reovirus-1-induced cytopathicity by 50% in Vero cells; format: functional, cell-based; settings: Chlorocebus sabaeus; method in brief: as §1
[18] = biological target: T1, Adenosylhomocysteinase; assay: Inhibition of S-adenosyl-homocysteine hydrolase at 10 uM concentration was determined from enzyme activity remaining; values are per cent of control
[19] = biological target: T1, Adenosylhomocysteinase; assay: as §4; remark: listed apart in the source
Method in brief: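 Recombinant human placental AdoHcy hydrolase (25 nM) preincubated with 0–100 µM inhibitor in buffer A (50 mM potassium phosphate, pH 7.2, 1 mM EDTA) at 37 °C for 0–5 min. Residual activity then measured in the synthetic direction (Ado 1 mM, Hcy 5 mM, 37 °C, 5 min; AdoHcy by reverse-phase HPLC). k_app taken from log remaining activity vs time; k2 and Ki from Kitz–Wilson analysis.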
Target sequence in this assay (P23526 whole entry): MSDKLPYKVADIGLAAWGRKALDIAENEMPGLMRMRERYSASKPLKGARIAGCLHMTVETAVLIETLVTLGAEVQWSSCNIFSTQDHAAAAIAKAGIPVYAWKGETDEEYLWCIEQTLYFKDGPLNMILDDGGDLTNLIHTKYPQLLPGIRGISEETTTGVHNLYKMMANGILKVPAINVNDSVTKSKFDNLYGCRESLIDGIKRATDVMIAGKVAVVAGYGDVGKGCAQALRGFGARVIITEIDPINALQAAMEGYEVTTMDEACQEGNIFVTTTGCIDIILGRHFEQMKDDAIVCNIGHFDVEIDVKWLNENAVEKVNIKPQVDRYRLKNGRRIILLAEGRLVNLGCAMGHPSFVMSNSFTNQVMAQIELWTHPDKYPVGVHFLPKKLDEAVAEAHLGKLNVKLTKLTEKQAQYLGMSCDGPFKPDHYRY

[20] = biological target: T1, Adenosylhomocysteinase; assay: Inhibition of S-adenosyl-homocysteine hydrolase at 100 uM concentration
Method in brief: (§5)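 Recombinant human placental AdoHcy hydrolase was exposed to 100 µM inhibitor in buffer A (50 mM potassium phosphate, pH 7.2, 1 mM EDTA) at 37 °C for 20 min. Residual activity was measured in the synthetic direction with 1 mM Ado plus 5 mM Hcy for 5 min at 37 °C. The reaction was stopped with HClO4 and AdoHcy quantified by C18 reverse-phase HPLC.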

[21] = tested on: E6SM; assay: concentration required to inhibit HSV-1/TK (B2006) or VMW1837-induced cytopathicity by 50% in E6SM cells; format: functional, cell-based; settings: Homo sapiens; method in brief: as §1
[22] = tested on: E6SM; assay: concentration required to inhibit VSV-induced cytopathicity by 50% in E6SM cells; format: functional, cell-based; settings: Homo sapiens; method in brief: as §1
[23] = tested on: Vero; assay: concentration required to inhibit Punta Toro virus-induced cytopathicity by 50% in Vero cells; format: functional, cell-based; settings: Chlorocebus sabaeus; method in brief: as §1
[24] = tested on: HeLa; assay: concentration required to inhibit VSV-induced cytopathicity by 50% in HeLa cells; format: functional, cell-based; settings: Homo sapiens; method in brief: as §1
[25] = biological target: T1, Adenosylhomocysteinase; assay: Effect on the S-adenosyl-homocysteine hydrolase activity; format: functional; method in brief: as §5
[26] = tested on: HeLa; assay: Minimum inhibitory concentration (MIC) required to elicit a microscopically visible alteration of cell morphology in HeLa cells; format: functional; settings: Homo sapiens
[27] = biological target: T1, Adenosylhomocysteinase; assay: Inhibition of S-adenosyl-homocysteine hydrolase at 01 uM concentration was determined from enzyme activity remaining
Method in brief: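 Recombinant human placental AdoHcy hydrolase (25 nM) was preincubated with 0–100 µM inhibitor in buffer A (50 mM potassium phosphate, pH 7.2, 1 mM EDTA) at 37 °C for 20 min. Remaining activity was assayed as AdoHcy formed from 1 mM Ado and 5 mM Hcy (5 min, 37 °C), then HClO4 quench and C18 HPLC. Results are given as % activity remaining.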

[28] = biological target: T1, Adenosylhomocysteinase; assay: Inhibition of S-adenosyl-homocysteine hydrolase at 100 uM concentration was determined from enzyme activity remaining; settings: values are per cent of control; method in brief: as §5
[29] = biological target: T1, Adenosylhomocysteinase; assay: as §2; method in brief: as §3
[30] = biological target: T1, Adenosylhomocysteinase; assay: Inhibition of S-adenosyl-homocysteine hydrolase at 100 uM concentration was determined from S-adenosylhomocysteine hydrolase activity remaining; settings: values are per cent of control; method in brief: as §5
[31] = tested on: Vero; assay: concentration required to inhibit reovirus-1 induced cytopathicity by 50% in Vero cells; format: functional, cell-based; settings: Chlorocebus sabaeus; method in brief: as §1

| SMILES | EC50 [1] [µM] | MIC [2] [µM] | residual activity [3] [%] | EC50 [4] [µM] | EC50 [5] [µM] | EC50 [7] [µM] | EC50 [9] [µM] | EC50 [10] [µM] | MIC [11] [µM] | Total coenzyme [12] [%] | Release [13] [%] | k2 [14] [min⁻¹] | EC50 [15] [µM] | EC50 [16] [µM] | EC50 [17] [µM] | EC50 [21] [µM] | EC50 [22] [µM] | EC50 [23] [µM] | EC50 [24] [µM] | MIC [26] [µM] | further results |
| --- | --- | --- | --- | --- | --- | --- | --- | --- | --- | --- | --- | --- | --- | --- | --- | --- | --- | --- | --- | --- | --- |
| Nc1ncnc2c1ncn2C1O[C@H](C#CI)[C@@H](O)[C@H]1O (some centres not stated) | > 260 | > 180 | 80 | > 260 | 2.6 | > 104 | > 104 | > 10 | 26 (≈ 10.1 µg/mL) | 96 | 0 | 0.095 | 0.26 | > 10 | > 0.78 | > 10 | 0.08 | > 104 | 260 | > 1040 | residual activity [6]: 44.6%; Release [8]: 5.7%; residual activity [18]: 8.8%; Ki [19]: 1.1 µM; inhibition [20]: < 2%; Activity [25]: 1.4% |
| Nc1ncnc2c1ncn2C1O[C@H](C#CCl)[C@@H](O)[C@H]1O (some centres not stated) | > 140 | > 140 | 89.3 | > 140 | > 35 | > 35 | > 35 | > 140 | > 340 | 53 | 28 | 0.48 | 140 | > 140 | > 35 | > 140 | 70 | > 35 | > 140 | > 340 | inhibition [27]: 64%; residual activity [28]: 55%; Release [29]: 18%; residual activity [18]: 58.9%; Ki [19]: 1.7 µM; Activity [25]: 47% |
| NC(=O)c1ncn([C@@H]2O[C@H](CO)[C@@H](O)[C@H]2O)n1 [RIBAVIRIN] | – | > 1600 | – | 320 | 64 | 64 | > 1600 | 960 | > 1600 | – | – | – | 192 | 960 | 64 | 128 | 192 | 64 | 192 | > 1600 | – |
| Nc1ncnc2c1ncn2C1O[C@H](C#CBr)[C@@H](O)[C@H]1O (some centres not stated) | 210 | > 120 | 91 | > 300 | 6 | > 30 | > 30 | > 120 | > 300 | 49 | 70 | 0.49 | 6 | > 120 | 3 | > 120 | 6 | > 30 | 45 | > 300 | residual activity [6]: 73.2%; Release [8]: 28%; residual activity [18]: 62.9%; residual activity [30]: 56%; Ki [19]: 3.8 µM; Activity [25]: 49% |
| NC1=NC(CCCO)N(CCCO)c2[nH]cnc21 (configuration not stated) | – | > 1600 | – | > 2000 | 1200 | > 2000 | > 2000 | – | – | – | – | – | – | – | – | – | – | > 2000 | 400 | > 2000 | EC50 [31]: 240 µM |

Source: ChEMBL document CHEMBL1131121, “Inactivation of S-adenosyl-L-homocysteine hydrolase and antiviral activity with 5',5',6',6'-tetradehydro-6'-deoxy-6'-halohomoadenosine analogues (4'-haloacetylene analogues derived from adenosine)” (J Med Chem, 1998)
